Results published in ChEMBL document CHEMBL4699403, “Cyclic boronates as versatile scaffolds for KPC-2 beta-lactamase inhibition” (RSC Med Chem, 2020).

Legend:
[1] = Inhibition of beta lactamase KPC-2 in Klebsiella pneumoniae using nitrocefin as substrate preincubated for 10 mins followed by substrate addition
How it was run: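 KPC-2 was preincubated with cyclic boronate for 10 min in 10 mM HEPES pH 7.5, 150 mM NaCl at 25 °C. 50 μM nitrocefin was then added and initial hydrolysis rates were read at 486 nm. IC50 was derived from the inhibitor concentration dependence of these rates. Inhibitor stocks were 100 mM in DMSO, diluted in buffer.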

[2] = Inhibition of beta lactamase KPC-2 in Klebsiella pneumoniae assessed as apparent inhibition constant using nitrocefin as substrate measured without preincubation by Dixon plot analysis; details: read-out: Ki(app)
How it was run: (§1)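 Direct competition assays at 25 °C in 10 mM HEPES pH 7.5, 150 mM NaCl. A range of cyclic boronate concentrations was mixed with 50 μM nitrocefin, and the reaction was started by adding 1 nM KPC-2. Nitrocefin hydrolysis was followed at 486 nm (Δε 20 500 M-1 cm-1). Kiapp and k2/K were both taken from these competition data. Inhibitor stocks were 100 mM in DMSO, diluted in buffer.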

[3] = test system: Klebsiella pneumoniae; assay: Inhibition of beta lactamase KPC-2 in Klebsiella pneumoniae assessed as apparent second order rate constant K2/K using nitrocefin as substrate; how it was run: as §1
[4] = test system: Klebsiella pneumoniae; assay: Potentiation of cefepime-induced antibacterial activity against Klebsiella pneumoniae Ecl8 transfected with pUBYT vector expressing KPC-2 assessed as cefepime MIC measured after 18 to 24 hrs by CLSI protocol based broth microdilution assay (Rvb >=256 ug/ml); format: functional; details: time hrs 18-24
How it was run: (§2)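 Broth microdilution in cation-adjusted Mueller–Hinton broth per CLSI, triplicate; K. pneumoniae Ecl8 carrying pUBYT with blaKPC-2 under the ISKpn7 promoter. β-Lactam serially diluted with inhibitor fixed at 4 mg per liter (diluted from 100 mM DMSO stock). Incubated at 37 °C for 18 to 24 hours; growth read as absorbance at 600 nm.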

[5] = test system: Klebsiella pneumoniae; assay: Potentiation of meropenem-induced antibacterial activity against Klebsiella pneumoniae Ecl8 transfected with pUBYT vector expressing KPC-2 assessed as meropenem MIC measured after 18 to 24 hrs by CLSI protocol based broth microdilution assay (reference value: 16 ug/ml); format: functional; details: time hrs 18-24; how it was run: as §2
[6] = test system: Klebsiella pneumoniae; assay: Irreversible inhibition of beta lactamase KPC-2 in Klebsiella pneumoniae assessed as off-rate constant using nitrocefin as substrate preincubated for 30 mins followed by substrate addition
How it was run: (§3)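 Jump-dilution off-rate assay. 1 μM KPC-2 was preincubated with 8 μM cyclic boronate for 30 min at room temperature, then serially diluted to a final KPC-2 concentration of 500 pM. 50 μM nitrocefin was added and recovery of hydrolysis was monitored at 486 nm in 10 mM HEPES pH 7.5, 150 mM NaCl. koff and half-life were derived from the recovery.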

[7] = test system: Klebsiella pneumoniae; assay: Inhibition of beta lactamase KPC-2 in Klebsiella pneumoniae assessed as irreversible covalent complex formation by measuring half life using nitrocefin as substrate; how it was run: as §3

Row | SMILES | IC50 [1] [nM] | Ki [2] [nM] | K [3] | MIC [4] [µg/mL] | MIC [5] [µg/mL] | K [6] [s⁻¹] | T1/2 [7] [h]
1 | NCCN[C@H]1CC[C@H](CC(=O)N[C@H]2Cc3cccc(C(=O)O)c3OB2O)CC1 | 37 | 1300 | 1 10^4/M/s | ≤ 0.125 | ≤ 0.125 | – | –
2 | O=C(NC1CCNCC1)[C@@H]1CC[C@@H]2CN1C(=O)N2OS(=O)(=O)O [RELEBACTAM] | – | 1200 | – | – | – | 0.00087 | –
3 | O=C(O)C[C@@H]1CC[C@H](NC(=O)Cc2cccs2)B(O)O1 [VABORBACTAM] | 35 | 8500 | 6.7 10^2/M/s | ≤ 0.125 | ≤ 0.125 | 0.00016 | 1.2
